Laboratory results reported in ChEMBL document CHEMBL4130494, “Crassiflorone derivatives that inhibit Trypanosoma brucei glyceraldehyde-3-phosphate dehydrogenase (TbGAPDH) and Trypanosoma cruzi trypanothione reductase (TcTR) and display trypanocidal activity” (Eur J Med Chem, 2017).
In brackets after ≈: the same amount, converted by molar mass. Activity calls are given as the source filed them. The calls are words filed in the database; no cut-off is given here.

Assays:
CYP3A4 = CYP3A4 (Homo sapiens, UniProt P08684); assay: Inhibition of human CYP3A4 at 10 uM by P450-Glo assay relative to control; format: ADME
How it was run: (§1)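 P450-Glo luminescent platform: CYP action on each substrate generates light; decreased light taken as inhibition.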

Trypanothione reductase [1] = target: T1, Trypanothione reductase (Trypanosoma cruzi, UniProt P28593); assay: Non-competitive inhibition of Trypanosoma cruzi trypanothione reductase assessed as reduction in NADPH consumption using varying levels of trypanothione disulfide as substrate by Lineweaver-Burk plot analysis
How it was run: (§2)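 Same TcTR assay with two fixed inhibitor concentrations and TS2 at 20, 40, 60, 100, 200 μM; inhibition type from Lineweaver–Burk plots; Ki by nonlinear least-squares fit of direct plot; inhibitor assays at least duplicate.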

hERG (KCNH2) = hERG (KCNH2) (Homo sapiens, UniProt Q12809); assay: Inhibition of Tracer Red binding to human ERG expressed in membranes at 10 uM by fluorescence polarization assay relative to control; conditions: membranes expressing human ERG, probe Tracer Red
How it was run: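 Fluorescence polarization displacement of a high-affinity red fluorescent tracer from hERG channel–containing membrane fraction.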

[2] = Cytotoxicity against human A549 cells assessed as cell growth at 10 uM by CellTiter-Glo assay relative to control; format: cell-based; conditions: read-out: Activity
How it was run: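 A549 cells; cellular ATP measured by CellTiter-Glo luminescence as a proxy for cell number; paclitaxel 10 μM as positive control.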

786-0 = assay: Cytotoxicity against human 786-O cells assessed as mitochondrial viability at 10 uM by CMXRos staining based high-content imaging analysis relative to control; format: cell-based; conditions: 786-0, 10 µM
How it was run: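 786-O cells kept in RPMI-1640 with 2 mM glutamine, 10% FCS, streptomycin and penicillin G; mitochondria of live cells stained with MitoTracker Red CMXRos and imaged by high-content imaging.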

CYP2D6 = CYP2D6 (Homo sapiens, UniProt P10635); assay: Inhibition of human CYP2D6 at 10 uM by P450-Glo assay relative to control; format: ADME; how it was run: as §1
[3] = target: Trypanothione reductase (Trypanosoma cruzi) (UniProt P28593); assay: Inhibition of Trypanosoma cruzi trypanothione reductase assessed as reduction in NADPH consumption at 20 uM using 40 uM trypanothione disulfide as substrate by spectrophotometric method relative to control
How it was run: (§3)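 Recombinant TcTR (5–10 mU) at 25 °C in 40 mM HEPES, 1 mM EDTA, pH 7.5, 100 μM NADPH, 5% DMSO; started with trypanothione disulfide; NADPH consumption read at 340 nm; percentage inhibition calculated.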

CYP2C9 = CYP2C9 (Homo sapiens, UniProt P11712); assay: Inhibition of human CYP2C9 at 10 uM by P450-Glo assay relative to control; format: ADME; how it was run: as §1
[4] = target: Trypanothione reductase (Trypanosoma cruzi) (UniProt P28593); assay: Inhibition of Trypanosoma cruzi trypanothione reductase assessed as reduction in NADPH consumption at 20 uM using 100 uM trypanothione disulfide as substrate by spectrophotometric method relative to control; how it was run: as §3
CYP2C19 = CYP2C19 (Homo sapiens, UniProt P33261); assay: Inhibition of human CYP2C19 at 10 uM by P450-Glo assay relative to control; format: ADME; how it was run: as §1
[5] = Solubility in PBS after overnight incubation by nephelometry; format: physicochemical
[6] = Solubility in pH 7.4 Hanks simulated body fluid after overnight incubation by nephelometry; format: physicochemical
CYP1A2 = target: T2, CYP1A2 (Homo sapiens, UniProt P05177); assay: Inhibition of human CYP1A2 at 10 uM by P450-Glo assay relative to control; format: ADME; how it was run: as §1
T2 sequence (P05177 whole entry): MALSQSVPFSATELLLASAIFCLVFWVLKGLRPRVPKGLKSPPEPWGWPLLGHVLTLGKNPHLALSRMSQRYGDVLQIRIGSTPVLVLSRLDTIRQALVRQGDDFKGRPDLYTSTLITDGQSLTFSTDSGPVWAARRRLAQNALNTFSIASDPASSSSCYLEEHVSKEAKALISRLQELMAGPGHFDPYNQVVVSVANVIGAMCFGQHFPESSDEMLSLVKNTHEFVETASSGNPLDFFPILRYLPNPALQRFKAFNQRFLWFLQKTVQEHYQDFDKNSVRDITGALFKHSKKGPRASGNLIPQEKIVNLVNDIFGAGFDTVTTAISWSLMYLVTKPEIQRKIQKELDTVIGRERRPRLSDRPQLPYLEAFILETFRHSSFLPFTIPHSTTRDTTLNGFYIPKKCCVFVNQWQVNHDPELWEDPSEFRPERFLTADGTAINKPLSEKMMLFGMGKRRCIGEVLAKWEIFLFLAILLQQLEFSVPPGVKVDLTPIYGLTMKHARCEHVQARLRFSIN

[7] = target: T3, Pteridine reductase 1 (Leishmania major) (UniProt Q01782); assay: Inhibition of Leishmania major pteridine reductase 1 assessed as reduction in conversion of dihydrobiopterin to tetrahydrobiopterin at 10 uM up to 50 mins in presence of NADPH by cytochrome c reduction coupled photometric assay relative to control
T3 sequence (whole entry): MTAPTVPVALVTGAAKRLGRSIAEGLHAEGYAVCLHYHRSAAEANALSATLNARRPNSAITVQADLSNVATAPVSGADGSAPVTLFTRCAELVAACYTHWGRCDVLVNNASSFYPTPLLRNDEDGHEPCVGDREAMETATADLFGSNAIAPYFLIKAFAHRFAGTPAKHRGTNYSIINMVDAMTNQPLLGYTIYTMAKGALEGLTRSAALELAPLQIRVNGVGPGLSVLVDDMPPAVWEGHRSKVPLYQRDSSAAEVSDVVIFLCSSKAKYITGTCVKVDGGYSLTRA

[8] = target: T4, Pteridine reductase, putative (Trypanosoma brucei) (UniProt Q581W1); assay: Inhibition of Trypanosoma brucei pteridine reductase 1 assessed as reduction in conversion of dihydrobiopterin to tetrahydrobiopterin at 10 uM up to 50 mins in presence of NADPH by cytochrome c reduction coupled photometric assay relative to control
T4 sequence (whole entry): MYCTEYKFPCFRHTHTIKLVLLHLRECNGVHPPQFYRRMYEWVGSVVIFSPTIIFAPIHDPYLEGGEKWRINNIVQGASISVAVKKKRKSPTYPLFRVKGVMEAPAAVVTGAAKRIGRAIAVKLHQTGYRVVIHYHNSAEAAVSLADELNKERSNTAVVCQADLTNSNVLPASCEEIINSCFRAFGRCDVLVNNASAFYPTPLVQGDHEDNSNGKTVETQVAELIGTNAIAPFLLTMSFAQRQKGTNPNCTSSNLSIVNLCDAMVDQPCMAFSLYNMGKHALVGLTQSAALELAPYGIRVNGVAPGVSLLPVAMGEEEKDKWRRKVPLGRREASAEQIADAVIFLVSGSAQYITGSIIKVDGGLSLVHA

[9] = Inhibition of Trypanosoma brucei glyceraldehyde-3-phosphate dehydrogenase using GAP as substrate in presence of NAD+ by spectrophotometric method
How it was run: (§4)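 Recombinant TbGAPDH (200–300 μg protein) in 10 mM triethanolamine, 1.7 mM NaHCO3, 100 mM KCl, 5 mM MgSO4, 1 mM EDTA, pH 7.6, 25 °C, with 400 μM NAD+, 500 μM KH2PO4, 300 μM GAP; NAD+ reduction followed at 340 nm; inhibitors from DMSO stocks; triplicate; reported as percentage activity.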

[10] = target: Trypanothione reductase (Trypanosoma cruzi) (UniProt P28593); assay: Inhibition of Trypanosoma cruzi trypanothione reductase assessed as reduction in NADPH consumption at 100 uM using 100 uM trypanothione disulfide as substrate by spectrophotometric method relative to control; how it was run: as §3
[11] = target: T3, Pteridine reductase 1 (Leishmania major); assay: Inhibition of Leishmania major pteridine reductase 1 assessed as reduction in conversion of dihydrobiopterin to tetrahydrobiopterin at 50 uM up to 50 mins in presence of NADPH by cytochrome c reduction coupled photometric assay relative to control
[12] = target: Trypanothione reductase (Trypanosoma cruzi) (UniProt P28593); assay: Inhibition of Trypanosoma cruzi trypanothione reductase assessed as reduction in NADPH consumption at 100 uM using 40 uM trypanothione disulfide as substrate by spectrophotometric method relative to control; how it was run: as §3
Trypanosoma brucei = assay: Inhibition of Trypanosoma brucei glyceraldehyde-3-phosphate dehydrogenase at 10 uM using GAP as substrate in presence of NAD+ by spectrophotometric method relative to control; how it was run: as §4
[13] = system: Trypanosoma brucei brucei; assay: Growth inhibition of Trypanosoma brucei brucei Lister 427 bloodstream forms at 50 uM by SYBR Green based assay relative to control; format: functional; conditions: read-out: GI
[14] = target: T4, Pteridine reductase, putative (Trypanosoma brucei); assay: Inhibition of Trypanosoma brucei pteridine reductase 1 assessed as reduction in conversion of dihydrobiopterin to tetrahydrobiopterin at 50 uM up to 50 mins in presence of NADPH by cytochrome c reduction coupled photometric assay relative to control
[15] = target: Trypanothione reductase (Trypanosoma cruzi) (UniProt P28593); assay: Inhibition of Trypanosoma cruzi trypanothione reductase assessed as reduction in NADPH consumption at 10 uM using 100 uM trypanothione disulfide as substrate by spectrophotometric method; how it was run: as §3
[16] = target: Trypanothione reductase (Trypanosoma cruzi) (UniProt P28593); assay: Inhibition of Trypanosoma cruzi trypanothione reductase assessed as reduction in NADPH consumption at 10 uM using 40 uM trypanothione disulfide as substrate by spectrophotometric method; how it was run: as §3
Trypanosoma cruzi = assay: Growth inhibition of Trypanosoma cruzi Y trypamastigotes infected in human U2OS cells at 10 uM after 72 hrs by Draq 5 staining based high-content automated imaging analysis relative to control; format: functional; conditions: read-out: GI
How it was run: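 U2OS cells (3,000/well) co-seeded with Y strain trypomastigotes at 5:1 right after compound addition; 72 h at 37 °C, 5% CO2. Fixed, stained, imaged and normalized as for the Leishmania assay; host toxicity from cell ratio against negative-control wells.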

Trypanothione reductase [17] = target: T1, Trypanothione reductase; assay: Mixed-type inhibition of Trypanosoma cruzi trypanothione reductase assessed as reduction in NADPH consumption using varying levels of trypanothione disulfide as substrate by Lineweaver-Burk plot analysis; how it was run: as §2
[18] = target: T3, Pteridine reductase 1 (Leishmania major); assay: Inhibition of Leishmania major pteridine reductase 1 assessed as reduction in conversion of dihydrobiopterin to tetrahydrobiopterin at 20 uM up to 50 mins in presence of NADPH by cytochrome c reduction coupled photometric assay relative to control
Leishmania infantum = assay: Growth inhibition of Leishmania infantum MHOM/BR/72/BH046 amastigotes infected in human THP1 cells at 10 uM after 48 hrs by Draq 5 staining based high-content automated imaging analysis relative to control; format: functional; conditions: MHOM/BR/72/BH046, THP-1, 48 h, read-out: GI
How it was run: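 THP-1 cells differentiated 48 h with 50 ng/mL PMA, infected 24 h with 6-day-old promastigotes (50 per cell), then treated 48 h; 0.5% DMSO negative, 10 µM amphotericin B positive. Paraformaldehyde-fixed, Draq5-stained, imaged; infection ratio normalized to DMSO-treated infected and non-infected controls.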

[19] = system: Trypanosoma brucei brucei; assay: Growth inhibition of Trypanosoma brucei brucei Lister 427 bloodstream forms at 10 uM by SYBR Green based assay relative to control; format: functional; conditions: read-out: GI
[20] = target: T4, Pteridine reductase, putative (Trypanosoma brucei); assay: Inhibition of Trypanosoma brucei pteridine reductase 1 assessed as reduction in conversion of dihydrobiopterin to tetrahydrobiopterin at 20 uM up to 50 mins in presence of NADPH by cytochrome c reduction coupled photometric assay relative to control
[21] = Inhibition of Trypanosoma brucei glyceraldehyde-3-phosphate dehydrogenase
Trypanothione reductase [22] = target: T1, Trypanothione reductase; assay: Inhibition of Trypanosoma cruzi trypanothione reductase

Sequence of CYP2C9 (P11712 whole entry): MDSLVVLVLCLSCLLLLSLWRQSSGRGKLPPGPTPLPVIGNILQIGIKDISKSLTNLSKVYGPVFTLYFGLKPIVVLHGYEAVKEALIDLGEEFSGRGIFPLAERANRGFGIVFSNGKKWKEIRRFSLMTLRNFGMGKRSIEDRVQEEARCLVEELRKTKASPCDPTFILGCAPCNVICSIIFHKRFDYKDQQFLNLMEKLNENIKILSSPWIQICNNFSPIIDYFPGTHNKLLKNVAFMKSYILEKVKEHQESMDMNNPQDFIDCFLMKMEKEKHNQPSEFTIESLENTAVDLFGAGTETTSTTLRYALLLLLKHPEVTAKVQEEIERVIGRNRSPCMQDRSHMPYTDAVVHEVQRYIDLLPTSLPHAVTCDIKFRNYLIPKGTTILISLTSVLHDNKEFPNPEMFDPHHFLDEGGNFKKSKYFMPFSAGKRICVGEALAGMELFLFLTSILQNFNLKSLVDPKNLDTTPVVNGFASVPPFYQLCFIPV
T1 sequence (P28593 whole entry): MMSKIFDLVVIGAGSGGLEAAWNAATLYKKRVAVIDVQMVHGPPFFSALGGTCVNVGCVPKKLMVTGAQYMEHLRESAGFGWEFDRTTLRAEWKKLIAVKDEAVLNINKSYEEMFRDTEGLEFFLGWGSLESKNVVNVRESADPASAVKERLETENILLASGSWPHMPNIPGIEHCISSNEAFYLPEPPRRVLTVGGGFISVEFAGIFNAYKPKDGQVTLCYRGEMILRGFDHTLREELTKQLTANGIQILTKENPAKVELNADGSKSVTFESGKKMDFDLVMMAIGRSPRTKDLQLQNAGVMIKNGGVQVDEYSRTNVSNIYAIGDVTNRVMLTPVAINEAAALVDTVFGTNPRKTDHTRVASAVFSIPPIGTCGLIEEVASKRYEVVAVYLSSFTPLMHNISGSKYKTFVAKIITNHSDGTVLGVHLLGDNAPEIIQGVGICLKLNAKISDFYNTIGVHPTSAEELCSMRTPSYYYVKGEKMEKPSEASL
Sequence of Trypanothione reductase (Trypanosoma cruzi) (P28593 whole entry, looked up): as the sequence (P28593 whole entry) above
Sequence of hERG (KCNH2) (Q12809 whole entry): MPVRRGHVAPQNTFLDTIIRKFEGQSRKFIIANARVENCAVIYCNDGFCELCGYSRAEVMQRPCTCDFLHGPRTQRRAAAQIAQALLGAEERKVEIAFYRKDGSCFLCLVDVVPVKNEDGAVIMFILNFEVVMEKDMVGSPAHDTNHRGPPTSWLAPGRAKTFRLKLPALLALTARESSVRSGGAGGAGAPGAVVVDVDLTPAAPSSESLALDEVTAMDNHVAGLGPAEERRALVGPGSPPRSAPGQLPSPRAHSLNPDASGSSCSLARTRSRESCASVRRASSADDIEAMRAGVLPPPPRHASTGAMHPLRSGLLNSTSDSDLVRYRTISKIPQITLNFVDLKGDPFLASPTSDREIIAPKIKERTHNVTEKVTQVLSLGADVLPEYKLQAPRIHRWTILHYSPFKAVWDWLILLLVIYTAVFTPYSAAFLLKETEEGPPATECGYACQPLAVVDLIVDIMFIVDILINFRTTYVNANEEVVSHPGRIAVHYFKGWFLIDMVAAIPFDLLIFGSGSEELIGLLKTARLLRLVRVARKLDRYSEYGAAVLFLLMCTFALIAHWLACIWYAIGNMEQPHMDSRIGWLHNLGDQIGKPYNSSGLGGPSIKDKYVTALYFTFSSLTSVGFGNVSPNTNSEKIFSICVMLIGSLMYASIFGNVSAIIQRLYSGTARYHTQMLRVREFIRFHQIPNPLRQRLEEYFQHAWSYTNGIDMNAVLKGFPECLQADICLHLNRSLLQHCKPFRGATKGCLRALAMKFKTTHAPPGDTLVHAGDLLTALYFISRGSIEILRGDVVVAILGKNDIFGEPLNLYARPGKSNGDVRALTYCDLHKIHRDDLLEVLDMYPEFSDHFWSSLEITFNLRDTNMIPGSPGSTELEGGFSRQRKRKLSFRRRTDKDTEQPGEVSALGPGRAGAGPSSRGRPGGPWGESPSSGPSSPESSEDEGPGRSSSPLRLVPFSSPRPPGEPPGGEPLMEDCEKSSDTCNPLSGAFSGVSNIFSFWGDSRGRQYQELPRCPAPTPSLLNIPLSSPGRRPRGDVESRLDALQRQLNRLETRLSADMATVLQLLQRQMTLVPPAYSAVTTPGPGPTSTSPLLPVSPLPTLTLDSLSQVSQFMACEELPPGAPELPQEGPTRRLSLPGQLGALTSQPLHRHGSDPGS
Sequence of CYP2C19 (P33261 whole entry): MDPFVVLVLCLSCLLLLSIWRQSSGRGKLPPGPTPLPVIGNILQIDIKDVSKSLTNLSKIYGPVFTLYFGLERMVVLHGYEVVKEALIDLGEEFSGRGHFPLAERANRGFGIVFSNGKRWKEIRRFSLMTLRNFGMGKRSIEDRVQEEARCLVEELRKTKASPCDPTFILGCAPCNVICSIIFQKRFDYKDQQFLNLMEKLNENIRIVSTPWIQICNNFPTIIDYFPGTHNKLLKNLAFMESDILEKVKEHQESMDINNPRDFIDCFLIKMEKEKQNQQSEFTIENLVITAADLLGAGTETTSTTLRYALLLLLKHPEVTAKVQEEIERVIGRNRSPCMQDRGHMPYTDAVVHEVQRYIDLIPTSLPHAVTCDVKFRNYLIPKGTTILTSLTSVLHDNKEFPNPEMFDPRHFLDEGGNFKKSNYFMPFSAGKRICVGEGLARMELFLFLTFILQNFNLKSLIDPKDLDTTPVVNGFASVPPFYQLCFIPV
Sequence of CYP3A4 (P08684 whole entry): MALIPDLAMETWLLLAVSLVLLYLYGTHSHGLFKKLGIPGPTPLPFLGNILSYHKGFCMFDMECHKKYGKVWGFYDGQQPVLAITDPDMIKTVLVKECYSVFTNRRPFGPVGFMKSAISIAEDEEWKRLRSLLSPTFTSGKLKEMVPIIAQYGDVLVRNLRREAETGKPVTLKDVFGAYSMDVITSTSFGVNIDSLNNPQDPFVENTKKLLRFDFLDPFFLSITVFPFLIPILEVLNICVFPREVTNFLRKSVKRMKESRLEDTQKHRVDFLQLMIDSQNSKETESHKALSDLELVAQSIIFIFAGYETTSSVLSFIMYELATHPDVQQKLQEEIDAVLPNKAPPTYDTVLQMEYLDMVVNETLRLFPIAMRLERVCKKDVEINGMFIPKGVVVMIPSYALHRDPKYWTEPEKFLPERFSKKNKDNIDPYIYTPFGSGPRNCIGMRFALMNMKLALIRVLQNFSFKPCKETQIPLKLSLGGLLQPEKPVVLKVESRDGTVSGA
Sequence of CYP2D6 (P10635 whole entry): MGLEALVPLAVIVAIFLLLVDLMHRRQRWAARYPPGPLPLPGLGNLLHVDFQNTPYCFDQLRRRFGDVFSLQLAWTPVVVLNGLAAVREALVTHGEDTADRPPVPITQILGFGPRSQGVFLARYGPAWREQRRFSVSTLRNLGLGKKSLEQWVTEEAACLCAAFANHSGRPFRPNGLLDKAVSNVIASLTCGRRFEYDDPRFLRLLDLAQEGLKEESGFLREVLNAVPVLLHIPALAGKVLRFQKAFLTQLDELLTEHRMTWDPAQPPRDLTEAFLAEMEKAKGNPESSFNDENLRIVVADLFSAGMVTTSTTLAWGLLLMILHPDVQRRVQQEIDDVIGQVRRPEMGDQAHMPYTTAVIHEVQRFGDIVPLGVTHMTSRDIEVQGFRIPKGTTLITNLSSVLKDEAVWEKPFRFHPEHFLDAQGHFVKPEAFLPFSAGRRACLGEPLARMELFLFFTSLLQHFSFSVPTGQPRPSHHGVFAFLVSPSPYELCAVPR

| Structure (SMILES) | inhibition at 10 µM (CYP3A4) [%] | inhibition at 10 µM (hERG (KCNH2)) [%] | viability at 10 µM [2] [%] | Activity (786-0) [%] | inhibition at 10 µM (CYP2D6) [%] | inhibition at 10 µM (CYP2C9) [%] | inhibition at 10 µM (CYP2C19) [%] | solubility kinetic [5] [µM] | solubility kinetic [6] [µM] | inhibition at 10 µM (CYP1A2) [%] | inhibition (Trypanosoma brucei) [%] | further results |
| --- | --- | --- | --- | --- | --- | --- | --- | --- | --- | --- | --- | --- |
| COc1cccc2c1C(=O)c1oc3c(c1C2=O)c(=O)oc1ccccc13 | 38.5 | 42.7 | 166 | 89.95 | 108 | 89.3 | 55.5 | 70 (≈ 24.2 µg/mL) | 35 (≈ 12.1 µg/mL) | 99.2 | – | Ki (Trypanothione reductase [1]): 22.4 µM; inhibition [3]: 42.6%; inhibition [4]: 41.1%; inhibition [7]: -3.51%; inhibition [8]: -5.69% |
| Nc1ccc2oc(=O)c3c4c(oc3c2c1)C(=O)c1c(O)cccc1C4=O | 46.8 | -7.99 | 157 | 97.94 | 71.5 | 85.9 | 63.6 | 14 (≈ 4.86 µg/mL) | 35 (≈ 12.2 µg/mL) | 37.8 | 75 | IC50 [9]: 2.1 µM; inhibition [10]: inactive; inhibition [11]: 6.19%; inhibition [12]: inactive; inhibition of growth at 50 µM [13]: 77%; inhibition [14]: 5.82% |
| O=C1c2oc3c(c2C(=O)c2cccc(O)c21)c(=O)oc1ccccc13 | 40.8 | 67.1 | 138 | 82.16 | 102 | 61.5 | 107 | 14 (≈ 4.65 µg/mL) | 70 (≈ 23.3 µg/mL) | 57.3 | 64 | inhibition [15]: 37.8%; inhibition [16]: 65%; inhibition of growth at 10 µM (Trypanosoma cruzi): < 20%; Ki (Trypanothione reductase [17]): 5.6 µM; inhibition [18]: 28.1%; inhibition of growth at 10 µM (Leishmania infantum): < 20%; inhibition of growth at 10 µM [19]: < 20%; inhibition [20]: 0.94% |
| CN(C)CCOc1cc2ccc(OC3=CC(=O)c4cc5ccccc5cc4C3=O)cc2oc1=O | – | – | – | – | – | – | – | – | – | – | – | IC50 [21]: 5.4 µM; Ki (Trypanothione reductase [22]): 2.3 µM |
